CRFBP-R2 block – blocks CRF-induced signaling of the CRF-BP/CRF-R2 complex. HEK293 CRF-R2/CRF-BP, CRF-induced calcium fluorescence. inhibition, % at 11.8 µM. 350,000 tested, 0.59% active;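 active = inhibition of the ligand-induced calcium signal above about 50% at the single tested concentration, limit read from the data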
IMP-1 inh – blocks Pseudomonas aeruginosa IMP-1 metallo-beta-lactamase. 290,000 tested, 0.45% active. purified IMP-1, nitrocefin hydrolysis, epi-absorbance fluorescence. inhibition, % at 5.6 µM;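 active = inhibition above the mean plus 3 SD of all compounds in the same screening run, cut at about 4.5% in these data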
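System: Purified recombinant IMP-1 metallo-beta-lactamase enzyme | Measured by: Fluorescence quenching readout, ex 480/em 530 nm | Replication: Singlicate | Incubation: 15 min preincubation plus 25 min reaction at 25 °C | Evaluation: Percent inhibition from optical density relative to buffer-blank wells | Benchmarks: DMSO with and without IMP-1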
VIM-2 inhibitor – blocks Pseudomonas aeruginosa VIM-2 metallo-beta-lactamase; AID 1527; 290,000 tested, 0.89% active; purified VIM-2, nitrocefin hydrolysis, epi-absorbance fluorescence; inhibition, % at 5.6 µM;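 active = inhibition above the mean of all tested compounds plus 3 SD, cutoff set per screening run, cut at about 7.5% in these data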;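 note: red hydrolysis product quenches plate fluorescence so inhibitors raise well fluorescence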
zfTRPN1 agonist – activates the zebrafish TRPN1 channel. HEK293 zebrafish TRPN1-YFP, Fluo-8 calcium fluorescence; 100% = response to 87 µM carbachol. activation, % at 3 µM. 220,000 tested, 0.18% active. AID 1424;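 active = activation above its plate's cutoff, the mean activation of test wells on that plate plus 3 SD, cut at about 19% in these data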
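Material – zebrafish TRPN1-YFP in HEK293 cells · Doses – 3 µM single point · Schedule – dye 1 h 37 °C plus 30 min RT · Signal – Fluo-8 calcium fluorescence, excitation 470-495 nm, emission 515-575 nm · Read-out – % activation versus carbachol response · Control set – carbachol high, DMSO low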
CRFR2-BP ag – agonists of human CRF-binding protein/CRF-R2 receptor complex; HEK293 CRF-R2/CRF-BP, calcium dye fluorescence (FLIPR); percent of saturating CRF peptide response; activation, % at 13.2 µM; 350,000 tested, 0.46% active;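 active = activation of at least 50%, plus an integration ratio under a set limit after plate pattern correction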
TRPML3 ag – activates the human TRPML3 channel. Q8TDD5. HEK293 TRPML3-YFP, Fluo-8 calcium fluorescence; 100% = the carbachol control signal. activation, % at 3 µM. 220,000 tested, 0.29% active. AID 1448;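 active = activation above its plate's cutoff, the mean activation of the plate's test wells plus 3 SD, cut at about 12% in these data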
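Test system – HEK293 line with stable expression of human TRPML3-YFP channel · Control set – carbachol 87 µM final as high control (100%), DMSO as low control (0%) · Signal – Fluo-8 calcium dye fluorescence, ex 470-495, em 515-575 nm · Incubation – 1-h 37 °C dye load, 5-s basal, 120-s post-compound reads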
VIM-2 confirm – VIM-2 inhibition, confirmation assay | shares compounds with IMP-1 inh | purified VIM-2 enzyme, nitrocefin absorbance | inhibition, % at 5.6 µM | 200 tested, 73% active; in the data active = inhibition above about 8%
TEM-1 counter – blocks E. coli TEM-1 beta-lactamase, VIM-2 IMP-1 counter-screen; shares compounds with IMP-1 inh; nitrocefin absorbance inhibition; inhibition, % at 5.6 µM; 200 tested, 50% active; in the data active = inhibition above about 0.66%
Target sequence (P62593 whole entry, looked up): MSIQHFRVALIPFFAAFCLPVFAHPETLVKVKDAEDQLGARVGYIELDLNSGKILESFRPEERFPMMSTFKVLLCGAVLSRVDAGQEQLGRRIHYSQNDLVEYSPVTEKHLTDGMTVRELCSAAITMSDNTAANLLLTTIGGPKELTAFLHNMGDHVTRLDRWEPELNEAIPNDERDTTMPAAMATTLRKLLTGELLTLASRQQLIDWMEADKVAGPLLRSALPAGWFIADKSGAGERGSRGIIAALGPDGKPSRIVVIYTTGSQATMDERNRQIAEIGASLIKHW
IMP-1 confirm – confirmation of P. aeruginosa IMP-1 metallo-beta-lactamase inhibitors; shares compounds with IMP-1 inh; purified IMP-1 enzyme, absorbance substrate hydrolysis; inhibition, % at 5.6 µM; 200 tested, 60% active; AID 2189; in the data active = inhibition above about 4.9%
A number is an active result; i = inactive; nt = no result shown. Rows were chosen to be rich in hits. Some 2.1% of all compounds tested hit in one or more screens of this group.

SMILES	CRFBP-R2 block	IMP-1 inh	VIM-2 inhibitor	zfTRPN1 agonist	CRFR2-BP ag	TRPML3 ag	VIM-2 confirm	TEM-1 counter	IMP-1 confirm
CCCCNc1ccc2c3c(cccc13)C(=O)N(CCCC)C2=O	i	12.2	14.6	282.8	194.5	154.0	22.3	62.7	18.3
O=C(C1Cc2ccccc2CN1S(=O)(=O)c1ccc(F)cc1)N1CCOCC1 (stereo not drawn)	i	i	i	i	i	i	nt	nt	nt
O=C1CCN2C=Nc3cccc4ccc1c2c34	i	12.1	12.1	i	i	i	31.6	28.5	24.4
COc1ccc(-c2occ(C(=O)O)c2C(=O)O)cc1	i	25.8	10.2	i	i	i	18.2	i	22.4
O=C(CSc1nnc(-c2ccc(O)cc2)n1-c1ccccc1)CC(=O)Nc1ccccc1	i	7.9	15.9	i	i	i	i	i	i
COc1ccc(/C=C2\SC(=O)NC2=S)cc1OC	i	6.8	11.9	73.8	i	42.9	i	i	i
COc1ccc(/C(C)=N/NC(=O)c2nnn(-c3nonc3N)c2-c2ccccc2)cc1	i	18.6	11.6	nt	i	nt	14.9	i	17.8
C=CC#CC[N+]1(CC#Cc2ccccc2)CCOCC1	i	19.7	20.2	i	i	i	33.8	i	i
Cc1cc(=O)oc2c3c(cc(OCC(=O)NCCN4CCOCC4)c12)OC(C)(C)CC3	i	i	i	nt	i	nt	nt	nt	nt
CCOc1ccc(NC(=S)N2CCN(CCN3C(=O)c4cccc5cccc(c45)C3=O)CC2)cc1	i	i	i	i	i	i	nt	nt	nt
CCCN1C(=O)c2cccc3c(N4CCCCC4)ccc(c23)C1=O	i	23.6	32.2	22.8	206.5	i	11.8	6.5	5.5
Cc1ccc2nc3c(cc(C(=O)NCCCn4ccnc4)n3C)c(=O)n2c1	i	8.4	14.6	i	i	i	i	i	i
COc1ccc(-c2cc(=O)oc3c(C)c(OCC(=O)NCCCn4ccnc4)ccc23)cc1	i	38.0	19.3	nt	i	nt	25.8	i	31.8
CC(C)(C)c1ccc(-c2c(C(=O)O)c(C(=O)O)c3n2CSC3)cc1	i	20.4	20.2	nt	i	nt	17.3	i	12.4
Cc1sc2nc(-c3ccccc3)[nH]c(=O)c2c1-c1ccccc1	nt	i	i	i	nt	i	nt	nt	nt
O=C1CC(NCc2ccc3c(c2)OCO3)C(=O)N1CCc1ccccc1 (stereo not drawn)	i	42.0	47.3	i	i	i	i	i	i
Cc1[nH]c(=S)c(C#N)c(C)c1C(=O)Nc1ccccc1	i	i	i	i	i	i	nt	nt	nt
O=C(OCC(=O)N1CCN(C(=O)c2ccco2)CC1)c1cc(-c2ccc(F)cc2)nc2ccccc12	i	i	i	i	i	i	nt	nt	nt
Cc1c(NC(=O)COC(=O)c2ccccc2Cl)c(=O)n(-c2ccccc2)n1C	i	i	i	i	i	i	nt	nt	nt
CCCCCCn1c(=O)[nH]c2nc3cc(N)ccc3nc2c1=O	i	16.4	12.1	37.1	274.7	45.7	15.1	30.7	12.7
CNC(=O)NC(=O)COc1c(F)c(F)cc(F)c1F	i	i	i	i	i	i	nt	nt	nt
CCN(CC)c1ccc(/C=C/C(=O)c2ccc(Br)cc2)cc1	i	8.0	13.7	55.8	325.5	58.9	33.5	47.6	30.9
C/C(=N\Nc1ncnc2sc(C)c(C)c12)c1ccccn1	i	12.7	13.7	nt	64.0	nt	38.3	7.1	i
CCn1c(=S)sc2c(=O)n(CC(=O)Nc3cccc(Cl)c3)c(C)nc21	i	i	i	nt	i	nt	nt	nt	nt
CN1CCN(S(=O)(=O)c2ccc(-c3ccc(Cl)cc3)cc2)CC1	i	42.0	10.7	i	i	i	i	i	i
SMILES	CRFBP-R2 block	IMP-1 inh	VIM-2 inhibitor	zfTRPN1 agonist	CRFR2-BP ag	TRPML3 ag	VIM-2 confirm	TEM-1 counter	IMP-1 confirm
Cc1cc(OCC(O)CN2CCN(C)CC2)ccc1C(C)C (stereo not drawn)	i	i	i	i	i	i	nt	nt	nt
CC(/C=N/n1c(-c2ccccn2)n[nH]c1=S)=C\c1ccccc1	i	i	i	i	i	i	nt	nt	nt
COc1ccc(NS(=O)(=O)c2cccc(C(=O)OCC(=O)Nc3cc(C)on3)c2)cc1	i	i	i	i	i	i	nt	nt	nt
Cn1c2ccccc2c2cc(C(=O)NNS(=O)(=O)c3ccc(F)cc3)sc21	i	5.0	i	i	i	i	i	i	i
CN1/C(=C\C=C2/C(=O)Oc3ccccc3C2=O)C(C)(C)c2ccccc21	i	12.6	9.6	153.8	322.8	129.7	30.6	45.1	24.3
COCCn1c(=N)c(C(=O)NCCc2ccc(OC)cc2)cc2c(=O)n3cccc(C)c3nc21	i	i	i	i	i	i	nt	nt	nt
CC1CCN(C(=O)CSc2nnc(CNC(=O)COc3ccc(Cl)cc3)o2)CC1	i	35.3	i	i	i	i	i	i	i
CCOc1ccc(/C=C2\SC(=S)NC2=O)cc1OC	i	i	i	i	i	i	nt	nt	nt
Cc1cc(C(=O)N/N=C\c2cc(C(C)(C)C)ccc2O)n[nH]1	i	i	i	nt	i	nt	nt	nt	nt
Cc1cc(C)nc(NC(=S)Nc2ccccc2)n1	i	i	i	i	i	i	nt	nt	nt
Cc1cc(C)cc(N(C(=O)CNC(=O)c2ccco2)C(C(=O)NC2CCCCC2)c2cccnc2)c1 (stereo not drawn)	i	i	i	nt	i	nt	nt	nt	nt

From PubChem
